Experimental data taken from the RNAGym collection of RNA variant scans (doi:10.1126/science.aae0568).
Variants at the floor of the assay were thinned out.

B1: tRNA (parent)
chain: GUUCCGUUGGCGUAAUGGUAACGCGUCUCCCUCCUAAGGAGAAGACUGCGGGUUCGAGUCCCGUACGGAACG

Variants of: B1
Experiment: yeast fitness relative to wild type (ratio to wild type); higher = fitter; tRNA-Arg(CCU), competitive growth, 37 C, YPD
How it was run: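 A pool of Saccharomyces cerevisiae strains, each with a tRNA-Arg(CCU) gene variant at the native genomic locus, was competed in YPD at 37°C for 24 hours across six parallel replicates. The variants had been chemically synthesised at a 3% per-site mutation rate over 69 sites, and gene amplicons before and after competition were read by 100-nucleotide paired-end sequencing. Darwinian fitness relative to wild type rested on changes in genotype frequencies. Genotypes required ≥ 100 starting reads, and estimates < 0.5 were set to 0.5.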

Variant | yeast fitness
GUUCCGUUGGCGUAUUGGUAACGCGUCUCCCUCCUAAGGAGAAGACUGCGGGUUCGAGUCCCCUAGGGAACG [A15U G63C C66G] | ≤ 0.5
GUUCCGUUGGCGUAAAGGUAACGCGUCUCCCUCCUGAGGAGAAGACUGCGAGUUCGAGUCCCGUACGGAACG [U16A A36G G51A] | ≤ 0.5
GUUCCGUUGGCGUAUUGGUAACGCGUCUCCCUCCUAAGGAGAAGACUGCGGCUUCGAGUCCCGUUCCGAACG [A15U G52C A65U G67C] | ≤ 0.5
GUUCCGUUGGCGUAUUGGUAACGCGUCUCCCUCCUAAGGAGAAGACUGCGGGUUCGAGUGCCGUACAGAACG [A15U C60G G67A] | ≤ 0.5
GUUCCGUUGGCGUAUUGGUAACGCGUCUCGCUCCUAAGGAGAAGACUGCGGGUUCGAGUCUCGUACGAAACG [A15U C30G C61U G68A] | ≤ 0.5
GUUCCGUUGGCGUAUUGGUAACGCGUCUUCCUCCUAAGGAGAAGACUGCGGGUUCGAGUCCCGUACGGAACG [A15U C29U] | 0.749
GUUCCGUUGGCGUAUUGGAGACGCGUCUCCCUCCUAAGGUGAUGACUGCGGGUUCGAGUGCUGUGCGGAACG [A15U U19A A20G A40U A43U C60G C62U A65G] | ≤ 0.5
GUUCCGUUGGCGUAAAGGUAACGCGUCUCCCUCCUAAGGUGAAGACUGCGGGUUCGAGUCCCGUACGGAACG [U16A A40U] | 1
GUUCCGUUGGCGUAAAGGUAGUGCGUCUCCCUCCUAAGGAGAAGACUCCGGGUUCGAGUCCCCUACGGAACG [U16A A21G C22U G48C G63C] | ≤ 0.5
GUUCCGUUGGCGUAUUGGUAACGCGUCUCCUUCCUAAGGAGAAGAGUGCGGGUUCGAGUCCCGUGCGGAUCG [A15U C31U C46G A65G A70U] | ≤ 0.5
GUUCCGUUGGCGUAUUGGUAACGCGUCUCCCUGCUAAGGAGACUACUGCGGGUUCGAGUCCCGUACGGAACG [A15U C33G A43C G44U] | ≤ 0.5
GUUCCGUUGGCGUAUGGGUAACGCGUCUCCCUCCAAAGGAGAAGACUGCGGGUUCGAGACCCGUACGGAACG [A15U U16G U35A U59A] | ≤ 0.5
GUUCCGUUGGCGUAAAGGUUACGGGUCUCCCUGCUAAGGAGAAGACUGCGGGUUCGAGUCCCGUACGGAACG [U16A A20U C24G C33G] | ≤ 0.5
GUUCCGUUGGCGUAUUGGGAACGCGUCUCCCUCCUAAGGAGAAGACUGCGGGUUCGAGUCCCGUACGGAACG [A15U U19G] | 0.631
GUUCCGUUGGCGUAUUGGUAACGCAUCUCCCUGCUAAGGAGAAGACUGCGGGUUCGAGUCCGGUACGGAACG [A15U G25A C33G C62G] | ≤ 0.5
GUUCCGUUGGCGUAUUGGUAACGCGUCUCCUUCCUAAGGAGAAGACUGUGGAUUCGUCUCCCGUACGGAACG [A15U C31U C49U G52A A57U G58C] | ≤ 0.5
GUUCCGUUGGCGUAUUGCUAACGCGUCUCCCUCCUAAGGAGAAGACUGCGGGUUCGAGUCCCGUACGGAACG [A15U G18C] | 0.589
GUUCCGUUGGCGUAAAGGUAACGCGUCUCCCUCCUAUGGAGAAGACUGCGGGUUGCAGUCCCGUACGGAACG [U16A A37U C55G G56C] | ≤ 0.5
GUUCCGUUGGCGUAAAGGUCACGCGUCUCCCUCCUAAGGAGAAGACUGCGGGUUCGAGUCCCGUACGGAACG [U16A A20C] | 1.02

Variant | yeast fitness
GUUCCGUUGGCGUAUUGGUAACGCGUCUCCCUCCUAAGCAGAAGACCGCGGGUUCGAGUCCCGUACGGAACG [A15U G39C U47C] | ≤ 0.5
GUUCCGUUGGCGUAUUGGUAACGCGUCUCCCUCCUAAGGAGAAGAAUGCGGGUUCGAGUCGCGUACGGGACG [A15U C46A C61G A69G] | ≤ 0.5
GUUCCGUUGGCGUAUUGGUAACGCGUCUCCUUUCUAAGGAGAAGACUGCGGGUUCGAGUCCCGUACAGAACG [A15U C31U C33U G67A] | 0.642
GUUCCGUUGGCGUAUUGGUAACGCGUCUCCCUGCUAAGGAGAAGACUGAGGGUUCGAGUGCCGUACGGAACG [A15U C33G C49A C60G] | ≤ 0.5
GUUCCGUUGGCGUAUUGGUAACGCGUCUACCUCCUAAGGAGAAGACUGCGGGUUAGAGUCCCGUACGGAACG [A15U C29A C55A] | ≤ 0.5
GUUCCGUUGGCGUAUUGGUAACGCGUCUCCCUCCUAAGGAGAAGACUGCGGGUUCGAGUCCCGUAUGGACCG [A15U C66U A70C] | 0.566
GUUCCGUUGGCGUAUUGGUAACGCGUCUCCCACCUAAGGAGAAGACUGCAAGUUCCAGUCGCGUACGGAACG [A15U U32A G50A G51A G56C C61G] | 0.538
GUUCCGUUGGCGUAUUGCUAGCGCGUCUCCCUCCUAAGGAGAAGACUGCGGGUUCGAGACGCGUACGGAACG [A15U G18C A21G U59A C61G] | ≤ 0.5
GUUCCGUUGGCGUAUUGGUAACGCCUCUCCCUCAUAAGGAGAAGACUGCGGGUUCGAGUCCCGUACGGAACG [A15U G25C C34A] | 0.941
GUUCCGUUGGCGUAUUGGUAACGCGUCUCUCUCCUAGGGAGAAGACUGCGGGUUCGAGACCCGUACGGAACG [A15U C30U A37G U59A] | ≤ 0.5
GUUCCGUUGGCGUAUUGGUAACGCGUCUCUCUCCUAAGGAGAAGACUGCGGGUUCGAGUCCCGUACGGAACG [A15U C30U] | 0.859
GUUCCGUUGGCGUAAAGGUAACGCGUCUCCCUCCUGAGGAGAAGACUGCGGGUUCGUGUCCCGUACGGAGCG [U16A A36G A57U A70G] | ≤ 0.5
GUUCCGUUGGCGUAUUGGUAACGCGUCUCCCUCCUAACAAGACGACUGCGGGUUCGUGUCCCGUACGGAACG [A15U G38C G39A A43C A57U] | ≤ 0.5
GUUCCGUUGGCGUAAAGGUAACGCGUCUCCCUCCUAAGGAGACGGCUGCGGGUUCGAGUCCCGUACGGAACG [U16A A43C A45G] | 0.988
GUUCCGUUGGCGUAUUGGUAACGCGUCUCCCUCCUAAGGAGAAGACUGCGGGUUCGAGCCCCGUACGGAACG [A15U U59C] | 0.788
GUUCCGUUGGCGUAUUGGUAACGCGUCUCCCUCCUAAGGAGAAGACUGCGGGUUCGAGUCCCAUACGGCACG [A15U G63A A69C] | 0.539
GUUCCGUUGGCGUAAAGGUAACGCGUCUCCCUCCUAGGGCGAAGACGGCGGGUUCGAGUCCCGUACGGAACG [U16A A37G A40C U47G] | ≤ 0.5
GUUCCGUUGGCGUAUUGGUAACGCGUCUCCCUGCUAAGGAGAAGACUGCGGGUUCGAGUCCCGUAUGGAACG [A15U C33G C66U] | ≤ 0.5
GUUCCGUUGGCGUAUUGGUAACACGUCUCCCUCCUAAGGAGAAGACUGCGGGUUCGAGUGCCGUACGGAACG [A15U G23A C60G] | ≤ 0.5
